# MBD2 DNA inh – inhibitors of MBD2 binding to methylated DNA, primary screen, biochemical, TR-FRET, DNA-binding domain, human; actives 0.31% (n = 370,000); MBD2 binding to methylated oligonucleotide; AID 686964, 2013; inhibition, % at 4.4 µM; Methyl-CpG-binding domain protein 2 (Homo sapiens), Q9UBB5; in the data active = inhibition above about 13%
# RBBP9 inhibitor – human RBBP9 inhibitors, primary screen, biochemical, fluorescence polarization, FP-Rh probe, HTS | Serine hydrolase RBBP9 (Homo sapiens), O75884 | recombinant RBBP9 | inhibition, % at 7.94 µM | actives 0.2% (n = 220,000) | AID 1515, 2009;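 active = inhibition above the campaign mean of all tested compounds plus 3 SD, cut at about 14% in these data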;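 note: plate controls were DMSO wells with RBBP9 for no effect and wells lacking RBBP9 protein for full effect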
# Target sequence (O75884 whole entry, looked up): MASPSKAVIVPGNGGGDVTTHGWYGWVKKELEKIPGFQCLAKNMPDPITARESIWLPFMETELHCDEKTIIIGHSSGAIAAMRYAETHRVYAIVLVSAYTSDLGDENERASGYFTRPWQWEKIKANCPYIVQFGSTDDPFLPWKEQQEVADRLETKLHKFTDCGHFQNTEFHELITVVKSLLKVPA
#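 Material: RBBP9 protein. Amount: RBBP9 at 2.5 µM in dispensed solution, before mixing. Schedule: 30 min then 45 min, 25 °C. Medium: Tris buffer pH 8.0, NaCl, Pluronic. Measured by: fluorescence polarization. Measure: percent inhibition from mP, scaled between DMSO and no-protein wells. Replication: one well per compound.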
# UHRF1 MBD2 ctr – UHRF1 methylated DNA binding inhibitors, primary screen, counter-screen for MBD2 inhibitor project, biochemical, TR-FRET, human UHRF1, single concentration; E3 ubiquitin-protein ligase UHRF1 (Homo sapiens), Q96T88; UHRF1 binding to methylated oligo; inhibition, % at 4.4 µM; actives 0.75% (n = 370,000); AID 687016, 2013; in the data active = inhibition above about 21%;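 note: UHRF1 SRA domain binding a hemimethylated CpG hairpin DNA probe; 0% = median of test compound wells and 100% = reference inhibitor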
# LEDGF integ inh – blockers of LEDGF/p75-dependent integrase strand transfer – biochemical, TR-FRET, high throughput, primary screen. HIV-1 integrase (with human LEDGF/p75). AID 743269, 2014. inhibition, % at 3.7 µM. actives 0.64% (n = 370,000). TR-FRET IN-LEDGF/p75 DNA integration, Eu/Cy5;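 active = inhibition above the screen-wide mean plus 3 SD, cut at about 13% in these data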;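 note: signal is the Cy5 over europium emission ratio at 671 and 618 nm; 0% = plate median of compound wells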
# PRMT1 inh – PRMT1 methyltransferase inhibitors, primary screen, biochemical, fluorescence polarization; Protein arginine N-methyltransferase 1 (Homo sapiens), Q99873; recombinant PRMT1, activity-based probe fluorescence polarization; inhibition, % at 2.79 µM; actives 1.3% (n = 370,000); AID 652257, 2013;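 active = inhibition above about 21% made by adding two undisclosed values, limit read from the data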
# Target sequence (Q99873 whole entry, looked up): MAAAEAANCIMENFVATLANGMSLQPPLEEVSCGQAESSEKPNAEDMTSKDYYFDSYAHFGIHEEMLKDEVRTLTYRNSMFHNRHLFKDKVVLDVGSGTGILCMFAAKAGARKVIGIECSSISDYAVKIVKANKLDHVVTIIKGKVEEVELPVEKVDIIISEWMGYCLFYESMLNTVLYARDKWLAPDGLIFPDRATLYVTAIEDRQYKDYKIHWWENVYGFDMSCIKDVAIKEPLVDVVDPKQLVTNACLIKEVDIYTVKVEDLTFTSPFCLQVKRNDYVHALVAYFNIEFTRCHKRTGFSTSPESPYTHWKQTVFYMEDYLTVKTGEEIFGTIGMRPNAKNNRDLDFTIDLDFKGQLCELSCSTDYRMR
# ABHD5 PLIN5 PPI – ABHD5-PLIN5 interaction inhibitors, primary screen, cell lysate, split luciferase complementation, luminescence; Perilipin-5 (Homo sapiens) + 1-acylglycerol-3-phosphate O-acyltransferase ABHD5 (Homo …; Split G. princeps luciferase complementation, 4 h; inhibition, % at 4 µM; actives 0.78% (n = 360,000); AID 602281, 2012;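 active = inhibition above the mean inhibition across every tested compound plus 3 SD, cut at about 22% in these data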;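 note: 0% = DMSO only wells and the 100% control is not disclosed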
# ABHD5 PLIN5 conf – ABHD5-PLIN5 interaction inhibitors, confirmation, biochemical, luminescence | AID 651612, 2012 | shares compounds with ABHD5 PLIN5 PPI | inhibition, % at 4 µM | actives 67% (n = 2,200); in the data active = inhibition above about 23%;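 note: 0% = DMSO vehicle wells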
# HNF4 counter – HNF4 dimerization inhibitors, counter-screen for ABHD5-PLIN5 interaction inhibitor project, biochemical, split-luciferase complementation, luminescence; inhibition, % at 4 µM; AID 651674, 2012; shares compounds with ABHD5 PLIN5 PPI; actives 77% (n = 2,200);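 active = mean inhibition across replicate wells exceeding the computed hit threshold, cut at about 13% in these data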;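 note: light from luciferase halves that rejoin when HNF4 fusion proteins dimerize; 0% = DMSO only wells and the 100% control is not given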
# Numbers without * were called inactive; · = no result shown. This is a sample that favours compounds with a hit; in the whole collection about 3.1% have one here.
SMILES,MBD2 DNA inh,RBBP9 inhibitor,UHRF1 MBD2 ctr,LEDGF integ inh,PRMT1 inh,ABHD5 PLIN5 PPI,ABHD5 PLIN5 conf,HNF4 counter
CC1(C)CC(=O)C(=Cc2cn(CCC#N)nc2-c2ccc(F)cc2)C(=O)C1,-3,1,-1,-3,-1,23*,45*,38*
CCOc1ccc(CCNC(=O)C2CC(=O)N(CCc3ccccc3)C2)cc1OCC (configuration not stated),-2,·,0,3,-2,8,·,·
COC(=O)c1c(NC(=O)COC(=O)[C@@H](NS(=O)(=O)c2cccc(Cl)c2)C(C)C)sc2c1CCC2,-5,-3,-1,0,0,0,·,·
CCC(CC)C(=O)Nc1cccc(C(=O)NCc2ccco2)c1,-5,-2,2,11,5,25*,25*,31*
CCN1CCN(Cc2c(O)ccc3c2O/C(=C\C=C\c2ccccc2)C3=O)CC1,-12,-9,-22,-3,22*,34*,23*,19*
O=C1/C(=C\c2ccc(Cl)cc2)CCC1CNc1ccc(Cl)cc1 (configuration not stated),-1,·,0,-2,21,37*,60*,80*
O=C(C(=O)N1CCC(CNS(=O)(=O)c2cccc(C(F)(F)F)c2)CC1)c1cc2ccccc2o1,-2,·,0,-3,0,·,·,·
CON(C)C(=O)[C@H]1C[C@@H]2[C@H](C[C@@H](c3ccccc3)[C@H]1C)N(c1ccc(F)cc1)C(=O)N2CCCOc1ccccc1,-1,·,-2,3,4,·,·,·
O=C(/C=C/c1cccnc1)c1ccc([N+](=O)[O-])cc1,-1,·,-1,5,6,57*,89*,94*
O=C1Cc2ccccc2Sc2ccccc21,1,-4,0,-2,-1,39*,-1,12*
c1ccc(-c2ccc(C3=Nn4c(nnc4-c4ccccn4)SC3)cc2)cc1,8,·,-1,-2,5,·,·,·
Cc1[nH]nc(-c2ccc(O)cc2O)c1Oc1ccccc1,0,-12,-2,-1,-3,24*,18,36*
Cc1nn(C)cc1NC(=O)CCSc1nc(-c2ccco2)cc(C(F)(F)F)n1,0,-8,-1,3,-1,88*,6,3
O=C(NC1CCCCC1)C(c1ccncc1)N(Cc1ccccc1)C(=O)c1ccc(-c2ccccc2)[nH]1 (configuration not stated),2,3,2,1,7,18,·,·
Cc1ccc(Nc2nc3ccccc3s2)c(C)c1,2,7,4,2,0,-16,·,·
CCOc1cc(N)c(Cl)cc1C(=O)NCC1CN(Cc2ccc(F)cc2)CCO1 (configuration not stated),0,·,-1,2,2,71*,78*,33*
Cc1cccc(N2CCN(C(=O)c3ccc4c(c3)NC(=O)C(CSCc3cccc(F)c3)N4)CC2C)c1 (configuration not stated),-7,·,-4,3,13,-12,·,·
COc1ccc2c(c1)CO[C@H]([C@H](O)CO)[C@H]2/C=C/c1ccccc1,4,·,2,-2,7,·,·,·
CCCCN(C)CCNC(=O)c1nn(-c2ccc(OC)cc2)c(=O)c2c1c1ccccc1n2C,3,-11,2,2,2,0,·,·
CC[n+]1c(/C=C/C=C/N(C(C)=O)c2ccccc2)sc2cc(OC)ccc21,-7,-27,-14,4,18,·,·,·
CCCCSc1nc(NCc2ccco2)c2c3c(sc2n1)COC(C)(C)C3,2,-1,-3,4,-2,8,·,·
COc1cc(C)cc(C(=O)C=Cc2ccccc2)c1O,5,·,-1,1,1,64*,95*,75*
Cc1ccc(C(=O)N/C(=C\c2ccc(-c3ccc(Br)cc3)o2)C(=O)NCCCN(C)C)cc1,-3,-4,2,1,1,36*,21,2
Cc1ccc(S(=O)(=O)c2ccc([N+](=O)[O-])cn2)cc1,2,·,-3,2,34*,49*,75*,112*
CC1C(=O)NN=C1C(=O)N/N=C\C(Br)=C\c1ccccc1 (configuration not stated),-5,-9,-3,3,6,34*,6,22*
SMILES,MBD2 DNA inh,RBBP9 inhibitor,UHRF1 MBD2 ctr,LEDGF integ inh,PRMT1 inh,ABHD5 PLIN5 PPI,ABHD5 PLIN5 conf,HNF4 counter
COc1ccc(-c2nc3cc(C)c(Br)c(C)n3c2Cc2ccsc2)cc1OC,2,·,1,0,7,-4,·,·
CSc1ccc2c(c1)C(N1CCN(C)CC1)Cc1ccc(F)cc1S2 (configuration not stated),0,·,-2,-1,1,26*,18,3
O=C1OC(/C(=C\Nc2ccccc2)[N+](=O)[O-])c2ccccc21 (configuration not stated),-1,0,0,2,6,42*,7,26*
CC1CCCC(NC(=O)COC(=O)c2sc3ccccc3c2Cl)C1C (configuration not stated),2,-6,2,3,1,0,·,·
CCOC(=O)c1nc(S(C)(=O)=O)ncc1Cl,7,-3,1,0,4,55*,56*,90*
C=CCn1c(SCc2ccccc2)nc2scc(-c3ccc(C)o3)c2c1=O,7,-2,-1,-5,5,15,·,·
CSc1nc2ccccc2cc1/C=C(\C#N)c1cccc(C)c1,7,-4,-4,2,-2,49*,-12,1
CCSc1nc2ccccc2n1C(=O)/C=C\c1ccc(OC)c(OC)c1,3,-11,-3,1,-2,40*,77*,60*
Cc1[nH]c(C)c(C(=O)/C=C/c2ccc([N+](=O)[O-])cc2)c1C,-3,·,-3,-1,2,25*,39*,44*
Cc1ccc(NC(=O)OCCCN2C(=O)CCC23CCC(C)CC3)cc1 (configuration not stated),-5,·,0,5,-5,·,·,·
CC(C)(C)c1ccc(-c2nnc(SCc3ccccc3)n2Cc2ccco2)cc1,-2,·,2,-1,6,·,·,·
COc1ccccc1/C=C/C=c1\sc2nc(=O)c(Cc3ccccc3)nn2c1=O,4,4,0,5,19,-9,·,·
COc1ccc(NC(=O)CCc2nnc3ccc(NCc4ccco4)nn23)cc1,-2,·,-3,4,-3,1,·,·
CC1CCC2(CC1)CCN(CCCOC(=O)Nc1cccc(C(F)(F)F)c1)C2=O (configuration not stated),4,·,1,0,3,·,·,·
